Laboratory results: ChEMBL document CHEMBL2016434, “Exploiting the P-1 pocket of BRCT domains toward a structure guided inhibitor design” (ACS Med Chem Lett, 2011)
The source made the active and inactive calls. No cut-off for these calls is given here. Non-standard residues stand in square brackets, D forms with d. Residues, ends and D or L forms follow the SMILES beside them. *: point of attachment. Benzoyl(3-Ph) = O=C(c1cccc(-c2ccccc2)c1)*; 2Nal = N[C@@H](Cc1ccc2ccccc2c1)C(=O)O; d2Nal = N[C@H](Cc1ccc2ccccc2c1)C(=O)O; Pentanoyl(5-Ph) = O=C(CCCCc1ccccc1)*; Butanoyl(4-Ph) = O=C(CCCc1ccccc1)*; Hydrocinnamoyl = O=C(CCc1ccccc1)*; pS = N[C@@H](COP(=O)(O)O)C(=O)O; X1 = O=C(C/C=C/c1ccccc1)*

Columns and labels:
[1] = target: T1, Breast cancer type 1 susceptibility protein (Homo sapiens, UniProt P38398); assay: Inhibition of BRCT domain of His-tagged BRCA1 after 1 min by competitive fluorescence polarization assay
Target sequence in this assay (P38398 whole entry, the tested form may be a part): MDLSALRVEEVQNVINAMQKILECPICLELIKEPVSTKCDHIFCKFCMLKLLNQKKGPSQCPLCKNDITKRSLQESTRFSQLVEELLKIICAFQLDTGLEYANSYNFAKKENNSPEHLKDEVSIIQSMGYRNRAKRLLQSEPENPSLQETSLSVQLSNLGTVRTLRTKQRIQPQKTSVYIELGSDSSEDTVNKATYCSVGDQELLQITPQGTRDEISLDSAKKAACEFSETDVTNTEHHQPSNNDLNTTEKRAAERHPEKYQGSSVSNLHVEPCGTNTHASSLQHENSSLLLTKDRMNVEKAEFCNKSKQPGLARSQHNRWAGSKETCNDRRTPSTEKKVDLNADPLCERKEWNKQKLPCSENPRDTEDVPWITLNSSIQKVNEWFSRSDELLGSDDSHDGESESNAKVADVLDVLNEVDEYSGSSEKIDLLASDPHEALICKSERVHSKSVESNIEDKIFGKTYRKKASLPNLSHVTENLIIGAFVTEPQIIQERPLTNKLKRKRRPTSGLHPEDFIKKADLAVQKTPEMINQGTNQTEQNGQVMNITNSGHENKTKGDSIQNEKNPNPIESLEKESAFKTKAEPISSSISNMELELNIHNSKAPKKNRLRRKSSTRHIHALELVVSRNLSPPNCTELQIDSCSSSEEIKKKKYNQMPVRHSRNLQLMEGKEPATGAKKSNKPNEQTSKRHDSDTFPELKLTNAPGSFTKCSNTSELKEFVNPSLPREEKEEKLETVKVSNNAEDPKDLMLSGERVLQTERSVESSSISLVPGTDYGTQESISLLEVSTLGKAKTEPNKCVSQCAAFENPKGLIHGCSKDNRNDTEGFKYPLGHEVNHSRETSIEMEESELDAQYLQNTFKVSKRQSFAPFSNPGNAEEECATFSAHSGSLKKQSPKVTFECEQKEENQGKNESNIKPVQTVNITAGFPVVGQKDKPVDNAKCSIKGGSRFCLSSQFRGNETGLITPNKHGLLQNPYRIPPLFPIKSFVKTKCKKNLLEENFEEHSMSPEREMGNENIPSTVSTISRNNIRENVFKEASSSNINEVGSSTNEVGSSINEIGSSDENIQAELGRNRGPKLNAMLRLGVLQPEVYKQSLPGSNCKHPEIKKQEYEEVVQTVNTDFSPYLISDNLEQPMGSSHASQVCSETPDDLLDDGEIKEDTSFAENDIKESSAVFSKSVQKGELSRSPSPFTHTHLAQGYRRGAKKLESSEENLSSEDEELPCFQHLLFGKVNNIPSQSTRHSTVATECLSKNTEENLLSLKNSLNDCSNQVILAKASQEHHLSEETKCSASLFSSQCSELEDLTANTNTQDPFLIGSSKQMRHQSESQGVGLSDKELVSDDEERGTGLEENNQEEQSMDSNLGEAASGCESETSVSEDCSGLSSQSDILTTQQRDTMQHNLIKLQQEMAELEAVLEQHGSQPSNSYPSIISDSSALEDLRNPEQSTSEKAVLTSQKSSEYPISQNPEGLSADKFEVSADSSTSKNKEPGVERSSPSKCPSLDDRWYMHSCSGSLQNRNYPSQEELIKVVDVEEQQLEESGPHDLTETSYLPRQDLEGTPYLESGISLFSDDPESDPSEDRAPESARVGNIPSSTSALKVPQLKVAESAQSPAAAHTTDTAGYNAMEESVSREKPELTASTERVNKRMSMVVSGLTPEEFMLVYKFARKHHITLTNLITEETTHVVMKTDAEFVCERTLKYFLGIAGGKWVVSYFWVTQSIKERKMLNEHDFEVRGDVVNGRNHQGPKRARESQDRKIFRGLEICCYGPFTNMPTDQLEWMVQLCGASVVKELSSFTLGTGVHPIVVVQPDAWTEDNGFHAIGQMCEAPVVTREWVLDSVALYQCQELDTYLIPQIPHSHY

[2] = target: T1, Breast cancer type 1 susceptibility protein; assay: Displacement of phospho-BACH1 protein from BRCT domain of BRCA1 at 0.5 to 5000 uM by PAGE analysis
How it was run: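 Phospho-BACH1 peptide immobilized on streptavidin–agarose beads was incubated with BRCT-BRCA1 together with the competing peptide mimics. Beads were then isolated and the bound protein resolved by polyacrylamide gel electrophoresis, followed by phosphor-screen exposure. Relative band intensities were quantified, and pulldown IC50 values were obtained by curve fitting.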
Target sequence in this assay (P38398 whole entry, looked up, the tested form may be a part): as the sequence (P38398 whole entry, the tested form may be a part) above

| Compound | Ki [1] [nM] | Activity [2] |
| --- | --- | --- |
| CC(=O)N[C@@H](Cc1ccc2ccccc2c1)C(=O)N[C@@H](COP(=O)(O)O)C(=O)N1CCC[C@H]1C(=O)N[C@H](C(=O)N[C@@H](Cc1ccccc1)C(N)=O)C(C)C (Ac-[2Nal][pS]PVF-NH2) | 540 | – |
| CC(=O)N[C@H](Cc1ccc2ccccc2c1)C(=O)N[C@@H](COP(=O)(O)O)C(=O)N1CCC[C@H]1C(=O)N[C@H](C(=O)N[C@@H](Cc1ccccc1)C(N)=O)[C@@H](C)O (Ac-[d2Nal][pS]PTF-NH2) | 19400 | – |
| CC(C)[C@H](NC(=O)[C@@H]1CCCN1C(=O)[C@H](COP(=O)(O)O)NC(=O)CCc1ccccc1)C(=O)N[C@@H](Cc1ccccc1)C(=O)O (Hydrocinnamoyl-[pS]PVF-OH) | 100 | – |
| CC(=O)N[C@@H](Cc1ccc2ccccc2c1)C(=O)N[C@@H](COP(=O)(O)O)C(=O)N1CCC[C@H]1C(=O)N[C@H](C(=O)N[C@@H](Cc1ccccc1)C(=O)O)C(C)C (Ac-[2Nal][pS]PVF-OH) | 130 | – |
| CC(C)[C@H](NC(=O)[C@@H]1CCCN1C(=O)[C@H](COP(=O)(O)O)NC(=O)C/C=C/c1ccccc1)C(=O)N[C@@H](Cc1ccccc1)C(=O)O (X1-[pS]PVF-OH) | 40 | Active |
| CC(C)[C@H](NC(=O)[C@@H]1CCCN1C(=O)[C@H](COP(=O)(O)O)NC(=O)CCCc1ccccc1)C(=O)N[C@@H](Cc1ccccc1)C(=O)O ({Butanoyl(4-Ph)}-[pS]PVF-OH) | 500 | – |
| CC(C)[C@H](NC(=O)[C@@H]1CCCN1C(=O)[C@H](COP(=O)(O)O)NC(=O)c1cccc(-c2ccccc2)c1)C(=O)N[C@@H](Cc1ccccc1)C(=O)O ({Benzoyl(3-Ph)}-[pS]PVF-OH) | 80 | Active |
| CC(C)[C@H](NC(=O)[C@@H]1CCCN1C(=O)[C@H](COP(=O)(O)O)NC(=O)CCCCc1ccccc1)C(=O)N[C@@H](Cc1ccccc1)C(=O)O ({Pentanoyl(5-Ph)}-[pS]PVF-OH) | 12000 | – |
| CC(=O)N[C@@H](Cc1ccc2ccccc2c1)C(=O)N[C@@H](COP(=O)(O)O)C(=O)N1CCC[C@H]1C(=O)N[C@H](C(=O)N[C@@H](Cc1ccccc1)C(N)=O)[C@@H](C)O (Ac-[2Nal][pS]PTF-NH2) | 1240 | – |
